Laboratory results reported in ChEMBL document CHEMBL1649572, “Synergistic interaction between silver nanoparticles and membrane-permeabilizing antimicrobial peptides” (Antimicrob Agents Chemother, 2009).
In brackets after ≈: the same amount, converted by molar mass. Square brackets hold non-standard residues; d marks the D form. Peptide text beside a SMILES is read from it. * marks the point of attachment. Orn = NCCC[C@H](N)C(=O)O; NHCH2CH2OH = OCCN*; For = O=C*

Assays:
[1] = system: Bacillus subtilis; assay: microbe, parasite or virus in culture; type: functional; settings: DSM 347
[2] = system: Kocuria rhizophila; assay: Antibacterial activity against Kocuria rhizophila DSM 348 in presence of silver nitrate; type: functional
Method in brief: (§1)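 Two-dimensional (checkerboard) microdilution: AgNO3 or carbon-matrix-stabilized silver nanoparticles (mean diameter 25 nm) crossed with a membrane-active antimicrobial peptide, in salt-free Luria/Miller bouillon. Nanoparticles dissolved in 8 mM Tris/HCl pH 7.6 with 150 mM NaCl. MICs taken alone and in combination; FIC index = MIC(A with B)/MIC(A alone) + MIC(B with A)/MIC(B alone). <0.5 synergy, 0.5–2.0 additive, >2.0 antagonism.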

[3] = system: Pseudomonas fluorescens; assay: microbe, parasite or virus in culture; type: functional; settings: DSM 50090
[4] = system: Escherichia coli; assay: Antibacterial activity against Escherichia coli DSM 498 in presence of silver nanoparticles; type: functional
Method in brief: as §1

[5] = system: Bacillus subtilis; assay: Antibacterial activity against Bacillus subtilis DSM 347 in presence of silver nanoparticles; type: functional
Method in brief: as §1

[6] = Toxicity in human erythrocytes assessed as hemolysis by serial dilution method
[7] = system: Micrococcus luteus; assay: microbe, parasite or virus in culture; type: functional; settings: DSM 1790
[8] = system: Escherichia coli; assay: Antibacterial activity against Escherichia coli DSM 498 in presence of silver nitrate; type: functional
Method in brief: as §1

[9] = system: Kocuria rhizophila; assay: Antibacterial activity against Kocuria rhizophila DSM 348 in presence of silver nanoparticles; type: functional
Method in brief: as §1

[10] = system: Proteus myxofaciens; assay: microbe, parasite or virus in culture; type: functional; settings: DSM 4482
[11] = system: Aeromonas bestiarum; assay: microbe, parasite or virus in culture; type: functional; settings: DSM 13956
[12] = system: Pseudomonas fluorescens; assay: Antibacterial activity against Pseudomonas fluorescens DSM 50090 in presence of silver nitrate; type: functional
Method in brief: as §1

[13] = system: Kocuria rhizophila; assay: microbe, parasite or virus in culture; type: functional; settings: DSM 348
[14] = system: Bacillus subtilis; assay: Antibacterial activity against Bacillus subtilis DSM 347 in presence of silver nitrate; type: functional
Method in brief: as §1

[15] = system: Escherichia coli; assay: microbe, parasite or virus in culture; type: functional; settings: DSM 498
[16] = system: Acinetobacter calcoaceticus; assay: microbe, parasite or virus in culture; type: functional; settings: DSM 586
[17] = system: Pseudomonas fluorescens; assay: Antibacterial activity against Pseudomonas fluorescens DSM 50090 in presence of silver nanoparticles; type: functional
Method in brief: as §1

[18] = system: Enterobacter helveticus; assay: microbe, parasite or virus in culture; type: functional; settings: Franconibacter helveticus, DSM 18396
[19] = system: Micrococcus luteus; assay: Antibacterial activity against Micrococcus luteus DSM 1790 in presence of silver nitrate; type: functional
Method in brief: as §1

[20] = system: Micrococcus luteus; assay: Antibacterial activity against Micrococcus luteus DSM 1790 in presence of silver nanoparticles; type: functional
Method in brief: as §1

[21] = system: Enterobacter helveticus; assay: Antibacterial activity against Enterobacter helveticus DSM 18396 in presence of silver nanoparticles; type: functional, Franconibacter helveticus
Method in brief: as §1

[22] = system: Proteus myxofaciens; assay: Antibacterial activity against Proteus myxofaciens DSM 4482 in presence of silver nanoparticles; type: functional
Method in brief: as §1

[23] = system: Aeromonas bestiarum; assay: Antibacterial activity against Aeromonas bestiarum DSM 13956 in presence of silver nitrate; type: functional
Method in brief: as §1

[24] = system: Enterobacter helveticus; assay: Antibacterial activity against Enterobacter helveticus DSM 18396 in presence of silver nitrate; type: functional, Franconibacter helveticus
Method in brief: as §1

[25] = system: Proteus myxofaciens; assay: Antibacterial activity against Proteus myxofaciens DSM 4482 in presence of silver nitrate; type: functional
Method in brief: as §1

[26] = system: Acinetobacter calcoaceticus; assay: Antibacterial activity against Acinetobacter calcoaceticus DSM 586 in presence of silver nitrate; type: functional
Method in brief: as §1

[27] = system: Aeromonas bestiarum; assay: Antibacterial activity against Aeromonas bestiarum DSM 13956 in presence of silver nanoparticles; type: functional
Method in brief: as §1

[28] = system: Proteus myxofaciens; settings: DSM 4482
[29] = system: Bacillus subtilis; settings: DSM 347
[30] = system: Micrococcus luteus; settings: DSM 1790
[31] = system: Kocuria rhizophila; settings: DSM 348
[32] = system: Pseudomonas fluorescens; settings: DSM 50090
[33] = system: Acinetobacter calcoaceticus; settings: DSM 586
[34] = system: Escherichia coli; settings: DSM 498
[35] = system: Enterobacter helveticus; settings: Franconibacter helveticus; DSM 18396
[36] = system: Aeromonas bestiarum; settings: DSM 13956

Compound	MIC [1]	MIC [3]	MIC [7]	MIC [10]	MIC [11]	MIC [13]	MIC [15]	MIC [16]	MIC [18]	fractional inhibitory concentration index (FICI) [2]	fractional inhibitory concentration index (FICI) [4]	fractional inhibitory concentration index (FICI) [5]	HC50 ([6]; human erythrocytes)	fractional inhibitory concentration index (FICI) [8]	fractional inhibitory concentration index (FICI) [9]	fractional inhibitory concentration index (FICI) [12]	fractional inhibitory concentration index (FICI) [14]	fractional inhibitory concentration index (FICI) [19]	fractional inhibitory concentration index (FICI) [20]	fractional inhibitory concentration index (FICI) [26]	also measured
CC(C)C[C@@H]1NC(=O)[C@H](CCCN)NC(=O)[C@H](C(C)C)NC(=O)[C@@H]2CCCN2C(=O)[C@@H](Cc2ccccc2)NC(=O)[C@H](CC(C)C)NC(=O)[C@H](CCCN)NC(=O)[C@H](C(C)C)NC(=O)[C@@H]2CCCN2C(=O)[C@@H](Cc2ccccc2)NC1=O [GRAMICIDIN S] (cyclo(L[dF]PV[Orn]L[dF]PV[Orn]))	2 µg/mL (≈ 1.75 µM)	16 µg/mL (≈ 14 µM)	2 µg/mL (≈ 1.75 µM)	16 µg/mL (≈ 14 µM)	32 µg/mL (≈ 28 µM)	4 µg/mL (≈ 3.5 µM)	8 µg/mL (≈ 7.01 µM)	16 µg/mL (≈ 14 µM)	4 µg/mL (≈ 3.5 µM)	0.92	0.56	0.77	10.1 µg/mL	0.83	0.83	0.67	0.73	0.92	1.25	0.77	fractional inhibitory concentration index (FICI) [21]: 0.44; fractional inhibitory concentration index (FICI) [22]: 0.38; fractional inhibitory concentration index (FICI) [23]: 0.53; fractional inhibitory concentration index (FICI) [24]: 0.32; fractional inhibitory concentration index (FICI) [25]: 0.63; fractional inhibitory concentration index (FICI) [27]: 0.63; fractional inhibitory concentration index (FICI) [17]: 0.48
H-GIGKFLHSAKKFGKAFVGEIMNS-OH [MAGAININ 2]	16 µg/mL	> 256 µg/mL	16 µg/mL	> 256 µg/mL	> 256 µg/mL	16 µg/mL	16 µg/mL	16 µg/mL	8 µg/mL	0.67	0.86	0.67	202 µg/mL	1	0.96	–	0.69	1.02	1.04	0.79	fractional inhibitory concentration index (FICI) [21]: 0.59; fractional inhibitory concentration index (FICI) [24]: 0.71
POLYMYXIN B [listing 1 of 2 here]	–	–	–	–	–	–	–	–	–	–	–	–	–	–	–	–	–	–	–	–	HC50 ([6]; erythrocyte): 210.7 µg/mL
POLYMYXIN B [listing 2 of 2 here]	–	–	–	–	–	–	–	–	–	0.83	0.38	0.96	–	0.38	0.61	0.56	0.59	0.58	0.96	0.83	MIC [28]: 16 µg/mL; fractional inhibitory concentration index (FICI) ([21]; Franconibacter helveticus): 0.38; MIC [29]: 8 µg/mL; fractional inhibitory concentration index (FICI) [22]: 0.23; fractional inhibitory concentration index (FICI) [23]: 0.5; MIC [30]: 4 µg/mL; MIC [31]: 16 µg/mL; MIC [32]: 128 µg/mL; MIC [33]: 1 µg/mL; MIC [34]: 1 µg/mL; MIC [35]: 1 µg/mL; fractional inhibitory concentration index (FICI) ([24]; Franconibacter helveticus): 0.29; MIC [36]: 16 µg/mL; fractional inhibitory concentration index (FICI) [25]: 0.23; fractional inhibitory concentration index (FICI) [27]: 0.39; fractional inhibitory concentration index (FICI) [17]: 0.27

More lines, main results first:

MIC [1]	MIC [3]	MIC [7]	MIC [10]	MIC [11]	MIC [13]	MIC [15]	MIC [16]	MIC [18]	Compound	fractional inhibitory concentration index (FICI) [2]	fractional inhibitory concentration index (FICI) [4]	fractional inhibitory concentration index (FICI) [5]	HC50 ([6]; human erythrocytes)	fractional inhibitory concentration index (FICI) [8]	fractional inhibitory concentration index (FICI) [9]	fractional inhibitory concentration index (FICI) [12]	fractional inhibitory concentration index (FICI) [14]	fractional inhibitory concentration index (FICI) [19]	fractional inhibitory concentration index (FICI) [20]	fractional inhibitory concentration index (FICI) [26]	also measured
8 µg/mL (≈ 4.07 µM)	128 µg/mL (≈ 65.2 µM)	8 µg/mL (≈ 4.07 µM)	256 µg/mL (≈ 130 µM)	256 µg/mL (≈ 130 µM)	8 µg/mL (≈ 4.07 µM)	256 µg/mL (≈ 130 µM)	256 µg/mL (≈ 130 µM)	256 µg/mL (≈ 130 µM)	CC(=O)NC(C)(C)C(=O)N1CCC[C@H]1C(=O)NC(C)(C)C(=O)N[C@@H](C)C(=O)NC(C)(C)C(=O)N[C@@H](C)C(=O)N[C@@H](CCC(N)=O)C(=O)NC(C)(C)C(=O)N[C@H](C(=O)NC(C)(C)C(=O)NCC(=O)N[C@@H](CC(C)C)C(=O)NC(C)(C)C(=O)N1CCC[C@H]1C(=O)N[C@H](C(=O)NC(C)(C)C(=O)NC(C)(C)C(=O)N[C@@H](CCC(=O)O)C(=O)N[C@@H](CCC(N)=O)C(=O)N[C@H](CO)Cc1ccccc1)C(C)C)C(C)C [ALAMETHICIN]	1	0.5	0.88	17.9 µg/mL	0.5	1	1	1	–	–	–	fractional inhibitory concentration index (FICI) [17]: 1
1 µg/mL (≈ 0.531 µM)	> 128 µg/mL	1 µg/mL (≈ 0.531 µM)	> 128 µg/mL	> 128 µg/mL	1 µg/mL (≈ 0.531 µM)	> 128 µg/mL	> 128 µg/mL	> 128 µg/mL	CC(C)C[C@@H](NC(=O)[C@H](C)NC(=O)CNC(=O)[C@@H](NC=O)C(C)C)C(=O)N[C@@H](C)C(=O)N[C@@H](C(=O)N[C@H](C(=O)N[C@@H](C(=O)N[C@@H](Cc1c[nH]c2ccccc12)C(=O)N[C@H](CC(C)C)C(=O)N[C@@H](Cc1c[nH]c2ccccc12)C(=O)N[C@H](CC(C)C)C(=O)N[C@@H](Cc1c[nH]c2ccccc12)C(=O)N[C@H](CC(C)C)C(=O)N[C@@H](Cc1c[nH]c2ccccc12)C(=O)NCCO)C(C)C)C(C)C)C(C)C [GRAMICIDIN A] (For-VGA[dL]A[dV]V[dV]W[dL]W[dL]W[dL]W-NHCH2CH2OH)	0.79	–	0.94	2.3 µg/mL	–	1.04	–	0.42	0.88	1.04	–	–
8 µg/mL	> 256 µg/mL	4 µg/mL	> 256 µg/mL	> 256 µg/mL	8 µg/mL	8 µg/mL	8 µg/mL	8 µg/mL	H-GMASKAGAIAGKIAKVALKAL-NH2	1.08	1	0.71	165 µg/mL	0.67	1.01	–	0.92	0.71	1	1.08	fractional inhibitory concentration index (FICI) [21]: 0.57; fractional inhibitory concentration index (FICI) [24]: 0.71
